One data set deals with MT2. Briefly: (§1) Cytotoxicity against human MT2 cells after 5 days by MTT assay. The note with it: mt2, 120 h. Format: cell-based. In short, it runs like this: (§2)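 MT-2 cells infected with HIV-1 IIIB are read by MTT assay following a previously published protocol. Inhibition of viral replication gives EC50, and the cytotoxicity read-out gives CC50.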
The target in data set [1] is Human immunodeficiency virus type 1 reverse transcriptase (Human immunodeficiency virus 1) (UniProt Q72547). Briefly: Ratio of d4T IC50 to compound IC50 for HIV-1 6His-tagged reverse transcriptase p66/p51.
For data set [2], the target named is Human immunodeficiency virus type 1 reverse transcriptase (Human immunodeficiency virus 1, UniProt Q72547). Briefly: Inhibition of HIV-1 6His-tagged reverse transcriptase p66/p51-mediated TTP incorporation into D23/D36 primer/template preincubated for 15 mins followed by D23/D36 primer/template and TTP addition measured after 15 mins by PAGE analysis. In short, it runs like this: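 Steady-state competition assay measuring inhibition of HIV-1 RT-catalysed TTP incorporation opposite template A into radiolabeled D23/D36 primer/template. Products are resolved on gel across increasing inhibitor concentrations, with a reference NNRTI positive control at 250 nM. Percent RT activity loss is plotted against inhibitor concentration to derive IC50.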

A short description of data set [3]: Selectivity index, ratio of CC50 for human MT2 cells to EC50 for HIV1 3B. The note with it: read-out: Ratio CC50/EC50. Type of data set: toxicity, cell-based.
The test system of data set [4] is Human immunodeficiency virus 1. The data set can be described thus: Antiviral activity against HIV1 3B infected in human MT2 cells after 5 days by MTT assay. Format: functional, organism-based. In short, it runs like this: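 HIV-1 IIIB replication in MT-2 cell culture, with MTT read-out following a previously published protocol. The nucleoside form was tested. d4T and ddC (NRTI) and TMC120 (NNRTI) were run alongside as positive controls.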
A general note: Tetrazolium assays rely on reduction of a dye to a coloured formazan, in cell work by metabolically active cells.

The target of data set [5] is Human immunodeficiency virus type 1 reverse transcriptase (Human immunodeficiency virus 1) (UniProt Q72547). The data set can be described thus: Binding affinity to HIV-1 6His-tagged reverse transcriptase p66/p51 assessed as compound incorporation into D23/D36 primer/template at 50 uM after 60 mins by PAGE analysis in presence of MgCl2. In short, it runs like this:
(§3)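 Single-turnover incorporation by HIV-1 RT of the chimeric triphosphate as substrate, using radiolabeled D23/D36 primer/template (template base pairs with TTP). Reactions are sampled at a 0 time point, and a negative control lacks Mg2+. Products are resolved by gel electrophoresis to detect an elongated primer band. A mispaired D23/D36B primer/template (dC opposite template dGMP) serves as a comparison.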

Data set [6] concerns Human immunodeficiency virus 1. Briefly: Ratio of d4T EC50 to compound EC50 for HIV1 3B infected in human MT2 cells. Format: functional.
Data set [7] in a line: as §1. Format: cell-based. The note with it: MT2 cells. The method, boiled down:
as §2

Data set [8] addresses Human immunodeficiency virus type 1 reverse transcriptase (Human immunodeficiency virus 1) (UniProt Q72547). The data set can be described thus: Binding affinity to HIV-1 6His-tagged reverse transcriptase p66/p51 assessed as compound incorporation into D23/D36 primer/template at 50 uM after 60 mins by PAGE analysis. The method, boiled down: as §3

Calls of active or inactive are those of the source. The rule behind the calls is not given here.

These results are taken from ChEMBL document CHEMBL3098078, “Design, Synthesis, and Antiviral Evaluation of Chimeric Inhibitors of HIV Reverse Transcriptase” (ACS Med Chem Lett, 2013).

A word on the IC50: it is the point on the concentration scale where inhibition reaches its midpoint. A higher IC50 goes with lower potency. In general, CC50 refers to the concentration that lowers cell viability or growth by half. One may read the EC50 as the concentration that produces a half-maximal response. Lower therefore signals higher potency in that assay.

`Cc1cc(C#CCCCCCCCC(=O)NCc2cn([C@H]3C[C@H](O)[C@@H](CO[PH](=O)O)O3)c(=O)[nH]c2=O)cc(C)c1Oc1ccnc(Nc2ccc(C#N)cc2)n1`: the Activity result in the data set on MT2 was “Toxic”. Besides, the Ratio IC50 in [1] amounted to 3000. In data set [2], this compound registered an IC50 of 4.3 nM. In addition, in [3], the selectivity ratio is 27. The result in data set [4] was Active. The outcome in data set [5] was inactive. The “Ratio EC50” value in data set [6] is recorded as 16.

In the case of `Nc1ccn([C@H]2CC[C@@H](CO)O2)c(=O)n1` [ZALCITABINE], the CC50 at 120 h in data set [7] is 4000 nM.

`Cc1cc(C)c(Nc2ccnc(Nc3ccc(C#N)cc3)n2)c(C)c1` [DAPIVIRINE]: the CC50 at 120 h in data set [7] is 1900 nM.

Turning to `Cc1cc(C#CCCCCCCCC(=O)NCc2cn([C@H]3C[C@H](O)[C@@H](CO)O3)c(=O)[nH]c2=O)cc(C)c1Oc1ccnc(Nc2ccc(C#N)cc2)n1`, in data set [3], the selectivity ratio stood at 18. Also, the “Ratio EC50” value in data set [6] is 30.

With `Cc1cc(C#CCCCCCCCC(=O)NCc2cn([C@H]3C[C@H](O)[C@@H](COP(=O)(O)OP(=O)(O)OP(=O)(O)O)O3)c(=O)[nH]c2=O)cc(C)c1Oc1ccnc(Nc2ccc(C#N)cc2)n1`, the Ratio IC50 in data set [1] is 2000. Besides, the outcome in data set [8] was inactive. Also, the midpoint of inhibition in [2], the IC50, lay at 6 nM. Further, the outcome in data set [5] was Active.

With `Cc1cn([C@H]2C=C[C@@H](CO)O2)c(=O)[nH]c1=O` [STAVUDINE], the midpoint of cytotoxicity in [7], the CC50 at 120 h, lay at 2200 nM. In [4] (Human immunodeficiency virus 1, 3B, MT2, 120 h), the EC50 is 3.6 µM.
